Results taken from PubChem BioAssay AID623886 (Johns Hopkins Ion Channel Center, 2012).
Calls of active or inactive are those of the source.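 How the source made its calls: active means peak inhibition of the KCNQ2 potassium channel above 30% at some tested dose, plus a fitted dose response curve; inactive means no inhibition at any dose, or no curve.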

Target: Potassium voltage-gated channel subfamily KQT member 2 (Rattus norvegicus) (UniProt O88943)
Assay: KCNQ2 channel inhibition, SAR follow-up, selectivity assay for KCNK9 inhibitor project, cell-based, FluxOR thallium flux, concentration-response (AID 623886)
Settings: KCNQ2 cell line, FluxOR thallium flux fluorescence; series mostly up to 30 µM; thallium flux ratio, lower = inhibition: at the top concentration
How it was run: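 Test system – CHO cells expressing KCNQ2 potassium channel · Reagent – K2SO4/Tl2SO4 stimulus (5x stock 25 mM, 7 mM) · Timing – FluxOR dye loading 90 min, compound pre-exposure 20 min, both room temperature · Detection – kinetic FluxOR fluorescence, 10 s baseline, 110 s post-stimulus · Read-out basis – fluorescence range-to-baseline ratio · Controls – XE-991 full block · Replicates – duplicate or more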

Sequence of Potassium voltage-gated channel subfamily KQT member 2 (Rattus norvegicus) (O88943 whole entry, looked up): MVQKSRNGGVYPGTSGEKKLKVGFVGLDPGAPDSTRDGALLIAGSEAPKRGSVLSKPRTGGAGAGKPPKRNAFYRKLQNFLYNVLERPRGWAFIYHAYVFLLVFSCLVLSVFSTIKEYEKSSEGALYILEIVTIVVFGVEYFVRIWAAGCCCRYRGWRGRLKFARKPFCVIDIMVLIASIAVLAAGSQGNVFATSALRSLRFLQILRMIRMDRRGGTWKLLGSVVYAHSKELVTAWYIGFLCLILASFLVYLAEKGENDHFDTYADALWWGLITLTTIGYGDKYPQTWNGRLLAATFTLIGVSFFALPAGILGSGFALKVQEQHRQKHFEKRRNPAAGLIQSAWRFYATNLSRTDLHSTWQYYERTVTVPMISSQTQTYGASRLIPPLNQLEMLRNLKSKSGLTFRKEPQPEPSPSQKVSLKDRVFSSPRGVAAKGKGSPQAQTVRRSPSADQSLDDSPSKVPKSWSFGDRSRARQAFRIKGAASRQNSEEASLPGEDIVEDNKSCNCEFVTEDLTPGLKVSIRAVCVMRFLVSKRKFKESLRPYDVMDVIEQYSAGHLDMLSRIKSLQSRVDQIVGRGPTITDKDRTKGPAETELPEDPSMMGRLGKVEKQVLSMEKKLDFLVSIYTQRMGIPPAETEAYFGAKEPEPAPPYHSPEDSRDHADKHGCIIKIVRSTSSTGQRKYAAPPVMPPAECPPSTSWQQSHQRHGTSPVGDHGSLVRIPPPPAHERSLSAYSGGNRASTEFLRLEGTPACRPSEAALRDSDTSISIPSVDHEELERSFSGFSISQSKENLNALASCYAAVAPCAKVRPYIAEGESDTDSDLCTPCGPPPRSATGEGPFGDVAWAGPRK

Thallium flux ratio, lower = inhibition, inactive:
Cc1cccc(NC(=O)c2cccc(NC(=O)c3ccccc3)c2)c1 0.187
Cc1cccc(NC(=O)c2ccccc2NC(=O)c2ccccc2)c1 0.206
Cc1cccc(C(=O)Nc2ccccc2C(=O)Nc2ccccc2)c1 0.171
Cc1cccc(C(=O)Nc2cccc(C(=O)Nc3ccccc3)c2)c1 0.18
Cc1cccc(C(=O)Nc2ccc(C(=O)Nc3ccccc3)cc2)c1 0.198
